Laboratory results from ChEMBL document CHEMBL3124924, “Bifunctional ethyl 2-amino-4-methylthiazole-5-carboxylate derivatives: synthesis and in vitro biological evaluation as antimicrobial and anticancer agents” (2014).
≈ marks a conversion by molar mass, not a printed value. Calls of active or inactive are those of the source. The rule behind the calls is not given here.

Tests used:
Candida albicans [1] = experiment: Antifungal activity against Candida albicans ATCC 10231 assessed as growth inhibition at 1 mg/mL after 48 hrs by agar-cup diffusion method; assay type: functional; settings: ATCC 10231, 48 h, read-out: DIZ
Summary of the method: (§1)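 Agar-cup diffusion: 1 mL of 6 h broth culture seeded per 100 mL molten sterile agar at 45 °C and poured into plates. 8 mm cups cut, each filled with 0.1 mL of 1 mg/mL test solution. Incubated 37 °C for 24 h, 48 h for C. albicans. DMSO control per organism. Inhibition zone diameter in mm, mean of three measurements.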

Bacillus spizizenii [2] = experiment: Antibacterial activity against Bacillus subtilis ATCC 6633 assessed as growth inhibition after 48 hrs by two-fold serial dilution assay; assay type: functional; settings: ATCC 6633, 48 h
Summary of the method: (§2)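 Twofold serial broth dilution run on compounds giving inhibition zones of 13 mm or more. Organisms pre-grown in suitable broth at 37 °C, 24 h for bacteria and 48 h for fungi. Dilution series 200, 100, 50, 25, 12.5, 6.25. Each 5 mL tube inoculated with 0.1 mL and incubated 37 °C for 48 h. Tubes scored for presence or absence of growth.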

Bacillus spizizenii [3] = experiment: Bactericidal activity against Bacillus subtilis ATCC 6633 after 18 hrs; assay type: functional; settings: ATCC 6633, 18 h
Summary of the method: (§3)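 Continuation of the broth-dilution MIC test. A loopful from each tube without visible growth spread on a quarter of a Mueller-Hinton agar plate and incubated 18 h. Lowest concentration giving no growth on subculture taken as the MBC.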

Staphylococcus aureus [4] = experiment: Antibacterial activity against Staphylococcus aureus ATCC 6538 assessed as growth inhibition after 48 hrs by two-fold serial dilution assay; assay type: functional; settings: ATCC 6538, 48 h; summary of the method: as §2
Candida albicans [5] = experiment: Fungicidal activity against Candida albicans ATCC 10231 after 18 hrs; assay type: functional; settings: ATCC 10231, 18 h; summary of the method: as §3
Pseudomonas aeruginosa [6] = experiment: Antibacterial activity against Pseudomonas aeruginosa ATCC 27853 assessed as growth inhibition at 1 mg/mL after 24 hrs by agar-cup diffusion method; assay type: functional; settings: ATCC 27853, 24 h, read-out: DIZ; summary of the method: as §1
Candida albicans [7] = experiment: Antifungal activity against Candida albicans ATCC 10231 assessed as growth inhibition after 48 hrs by two-fold serial dilution assay; assay type: functional; settings: ATCC 10231, 48 h; summary of the method: as §2
Aspergillus niger = experiment: Antifungal activity against Aspergillus niger assessed as growth inhibition at 1 mg/mL after 24 hrs by agar-cup diffusion method; assay type: functional, organism-based; summary of the method: as §1
Bacillus spizizenii [8] = experiment: Antibacterial activity against Bacillus subtilis ATCC 6633 assessed as growth inhibition at 1 mg/mL after 24 hrs by agar-cup diffusion method; assay type: functional; settings: ATCC 6633, 24 h, read-out: DIZ; summary of the method: as §1
Staphylococcus aureus [9] = experiment: Bactericidal activity against Staphylococcus aureus ATCC 6538 after 18 hrs; assay type: functional; settings: ATCC 6538, 18 h; summary of the method: as §3
Escherichia coli [10] = experiment: Antibacterial activity against Escherichia coli ATCC 25922 assessed as growth inhibition at 1 mg/mL after 24 hrs by agar-cup diffusion method; assay type: functional; settings: ATCC 25922, 24 h, read-out: DIZ; summary of the method: as §1
Staphylococcus aureus [11] = experiment: Antibacterial activity against Staphylococcus aureus ATCC 6538 assessed as growth inhibition at 1 mg/mL after 24 hrs by agar-cup diffusion method; assay type: functional; settings: ATCC 6538, 24 h, read-out: DIZ; summary of the method: as §1
Escherichia coli [12] = experiment: Antibacterial activity against Escherichia coli ATCC 25922 assessed as growth inhibition after 48 hrs by two-fold serial dilution assay; assay type: functional; settings: ATCC 25922, 48 h; summary of the method: as §2
Escherichia coli [13] = experiment: Bactericidal activity against Escherichia coli ATCC 25922 after 18 hrs; assay type: functional; settings: ATCC 25922, 18 h; summary of the method: as §3
Pseudomonas aeruginosa [14] = experiment: Bactericidal activity against Pseudomonas aeruginosa ATCC 27853 after 18 hrs; assay type: functional; settings: ATCC 27853, 18 h; summary of the method: as §3
Pseudomonas aeruginosa [15] = experiment: Antibacterial activity against Pseudomonas aeruginosa ATCC 27853 assessed as growth inhibition after 48 hrs by two-fold serial dilution assay; assay type: functional; settings: ATCC 27853, 48 h; summary of the method: as §2

MIC (Bacillus spizizenii [2])	MIC (Staphylococcus aureus [4])	MIC (Candida albicans [7])	MIC (Escherichia coli [12])	MIC (Pseudomonas aeruginosa [15])	SMILES	zone of inhibition at 1000 µg/mL (Candida albicans [1])	MBC (Bacillus spizizenii [3])	MFC (Candida albicans [5])	zone of inhibition at 1000 µg/mL (Pseudomonas aeruginosa [6])	growth inhibition (GI) (Aspergillus niger)	zone of inhibition at 1000 µg/mL (Bacillus spizizenii [8])	MBC (Staphylococcus aureus [9])	zone of inhibition at 1000 µg/mL (Escherichia coli [10])	zone of inhibition at 1000 µg/mL (Staphylococcus aureus [11])	MBC (Escherichia coli [13])	MBC (Pseudomonas aeruginosa [14])
100 µg/mL (≈ 319 µM)	50 µg/mL (≈ 160 µM)	100 µg/mL (≈ 319 µM)	–	–	CCOC(=O)c1sc(NC(=O)CN2CCOCC2)nc1C	> 13 mm	100 µg/mL (≈ 319 µM)	100 µg/mL (≈ 319 µM)	> 13 mm	inactive	> 13 mm	50 µg/mL (≈ 160 µM)	> 13 mm	> 13 mm	–	–
100 µg/mL (≈ 354 µM)	100 µg/mL (≈ 354 µM)	100 µg/mL (≈ 354 µM)	100 µg/mL (≈ 354 µM)	–	CCOC(=O)c1sc(NC(=O)C(F)(F)F)nc1C	> 13 mm	100 µg/mL (≈ 354 µM)	100 µg/mL (≈ 354 µM)	> 13 mm	inactive	> 13 mm	100 µg/mL (≈ 354 µM)	> 13 mm	> 13 mm	100 µg/mL (≈ 354 µM)	–
25 µg/mL (≈ 73.7 µM)	12.5 µg/mL (≈ 36.8 µM)	25 µg/mL (≈ 73.7 µM)	25 µg/mL (≈ 73.7 µM)	100 µg/mL (≈ 295 µM)	CCOC(=O)c1sc(NC(=S)Nc2ccc(F)cc2)nc1C	> 13 mm	25 µg/mL (≈ 73.7 µM)	50 µg/mL (≈ 147 µM)	> 13 mm	inactive	> 13 mm	12.5 µg/mL (≈ 36.8 µM)	> 13 mm	> 13 mm	25 µg/mL (≈ 73.7 µM)	100 µg/mL (≈ 295 µM)
